# Screens (PubChem BioAssay)
# B2AR ag = beta2AR agonists driving receptor internalization, primary screen, cell-based, FAP fluorogen, flow cytometry; Beta-2 adrenergic receptor (Homo sapiens), P07550; Am2.2-beta2AR cells; response, % (concentration not given with the values); 0.43% of 340,000 active; AID 504454, 2011;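 active means response above a set limit, near 3 SD of response in nonfluorescent compounds, cut at about 42% in these data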
# CCR6 antag = CCR6 receptor antagonists, primary screen, cell-based, CHO-K1, luminescence, beta-arrestin, uHTS; CHO-K1 CCR6 PathHunter beta-arrestin, CCL20-stimulated; C-C chemokine receptor type 6 (Homo sapiens), P51684; inhibition, % at 20 µM; 0.49% of 340,000 active;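 active means compounds whose inhibition of the agonist-driven luminescence signal at 20 µM reaches about 50%, limit read from the data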;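 further: cells stimulated with CCL20 at 14 nM final; plate controls were DMSO with CCL20 for no effect and DMSO without agonist for full effect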
# EBI2 block = EBI2 receptor antagonists, beta-arrestin recruitment, primary screen, cell-based, luminescence, 7a,25-OHC stimulation, uHTS | G-protein coupled receptor 183 (Homo sapiens), P32249 | inhibition, % at 5 µM | 7a,25-OHC stimulated | 0.81% of 360,000 active; in the data active means inhibition above about 38%;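 further: enzyme fragment complementation signal reports receptor beta-arrestin coupling in cells; 0% = agonist plus DMSO wells and 100% = wells without agonist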
# APJ ag = agonists of human apelin receptor APJ, primary screen, CHO-K1 cells, PathHunter beta-arrestin, luminescence; P35414; 0% DMSO wells, 100% apelin; activation, % at 20 µM; 0.11% of 330,000 active; AID 2520, 2010;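 active means activation more than six SD over the plate average, tested at 20 µM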;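 further: 0% = DMSO alone and 100% = apelin-13 at 10 nM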
#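 Incubation: overnight seeding, 90 min compound at 25 °C, 1 h detection; test system: PathHunter CHO-K1 APJ (AGTRL-1) beta-arrestin reporter cells; amount: 1000 cells/well; doses: one dose, 20 µM compound, 1% DMSO; measured by: beta-gal luminescence; measure: agonist-driven arrestin binding to APJ; benchmarks: negative DMSO alone, positive Apelin-13 at 10 nM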
# APJ antagonist = antagonists of human apelin receptor APJ, primary screen, CHO-K1 cells, beta-arrestin complementation, luminescence; 0.32% of 330,000 active; P35414; inhibition, % at 20 µM; AID 2521, 2010;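 active means inhibition above about 40% at 20 µM, limit read from the data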;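 further: cells challenged with 10 nM apelin-13 agonist together with compound; plate controls were apelin-13 plus DMSO wells for no effect and DMSO wells lacking apelin-13 for full effect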
# CXCR6 block = CXCR6 receptor inhibitors, primary screen, cell-based, beta-arrestin, luminescence, CHO-K1 PathHunter, 1536-well | AID 602244, 2012 | C-X-C chemokine receptor type 6 (Homo sapiens), O00574 | 0.36% of 360,000 active | inhibition, % at 20 µM; in the data active means inhibition above about 34%, passing the limit was not always enough;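 further: antagonist mode with CXCL16 agonist at 10 nM final; 0% = 10 nM CXCL16 with DMSO and 100% = unstimulated wells without agonist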
# Target sequence (O00574 whole entry, looked up): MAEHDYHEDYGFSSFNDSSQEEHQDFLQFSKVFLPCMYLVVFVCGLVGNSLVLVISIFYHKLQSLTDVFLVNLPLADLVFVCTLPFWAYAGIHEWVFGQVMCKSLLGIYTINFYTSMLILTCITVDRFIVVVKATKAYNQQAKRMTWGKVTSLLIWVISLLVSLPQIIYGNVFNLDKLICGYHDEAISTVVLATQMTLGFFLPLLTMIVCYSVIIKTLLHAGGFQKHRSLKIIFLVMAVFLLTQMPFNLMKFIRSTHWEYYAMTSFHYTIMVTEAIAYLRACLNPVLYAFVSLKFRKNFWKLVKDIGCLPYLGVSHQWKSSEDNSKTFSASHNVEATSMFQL
# Numbers without * were called inactive; x = not tested or not shown. Most compounds without a hit are left out; they make up all but 1.8% or so of the library.
SMILES,B2AR ag,CCR6 antag,EBI2 block,APJ ag,APJ antagonist,CXCR6 block
O=C(O)c1ccc2c(c1)CC(c1ccccc1)OC2=O (configuration not stated),-1.7,5.0,7.8,-0.9,1.6,7.8
Cc1[nH]c2ccccc2c1/C=N/Nc1ccc([N+](=O)[O-])cc1,-274.8,64.7*,41.8*,x,x,37.5
C#CCOCCOCCOCCNc1nc(N2CCN(C(=O)CCCCCCCCCCNC(=O)[C@H](CCCCN)n3cc(C[C@@H](C)CC)nn3)CC2)nc(N2CCN(C(=O)CCCCCCCCCCNC(=O)[C@H](CCCN=C(N)N)n3cc(C[C@@H](C)CC)nn3)CC2)n1,42.1*,26.9,0.8,18.3,16.5,35.8
C#CCOCCOCCOCCNc1nc(N2CCN(C(=O)CCCCCCCCCCNC(=O)[C@H]([C@@H](C)CC)n3cc(CCCCN=C(N)N)nn3)CC2)nc(N2CCN(C(=O)CCCCCCCCCCNC(=O)[C@H](CCCN=C(N)N)n3cc(C[C@@H](C)CC)nn3)CC2)n1,x,x,x,73.3*,34.8,x
CN(C)c1ncc(C2=C(Cl)C(=O)C(N3CCCC3)=C(Cl)C2=O)s1,75.7*,90.6*,-9.3,7.7,-20.2,13.9
OC[C@@H]1CN(Cc2cccs2)C[C@H](n2cnc3c(NCc4ccc(F)cc4)ncnc32)O1,x,x,-2.4,x,x,3.8
COc1ccc(/C=N/NC(=O)c2nc(Cl)c(Cl)c(N)c2Cl)cc1COc1ccccc1F,49.8*,-7.9,-25.5,0.8,-9.1,-13.0
CCC(C)c1ccc(OCc2ccc(C(=O)O)o2)cc1 (configuration not stated),2.0,11.3,-6.9,-1.4,6.8,-3.8
C#CCOCCOCCOCCNc1nc(N2CCN(C(=O)CCCCCCCCCCNC(=O)[C@H](CCCCN)n3cc(C)nn3)CC2)nc(N2CCN(C(=O)CCCCCCCCCCNC(=O)[C@@H]([C@H](C)O)n3cc(C)nn3)CC2)n1,26.2,5.8,-0.2,-8.5,16.8,2.7
CCCN(C(=O)CSc1ccccc1C(=O)O)C1CCS(=O)(=O)C1 (configuration not stated),-4.7,-0.6,0.8,-4.1,-7.1,-9.9
Cc1cc(NCc2ccccn2)n2nc(C)c(-c3ccc(Cl)cc3)c2n1,6.0,50.5*,-3.0,1.1,-8.4,20.8
Cc1cccc(C)c1NC(=O)CN1CCC(Cc2ccccc2)CC1,x,x,1.6,x,x,-3.2
O=C(N=Nc1c(O)[nH]c2ccc([N+](=O)[O-])cc12)c1cc(-c2ccccc2Cl)nc2ccccc12,1.3,64.9*,-0.9,-1.8,12.7,36.3
CC1=NN(C(N)=S)C(=O)C1N=Nc1c(Cl)cc([N+](=O)[O-])cc1Cl (configuration not stated),-14.8,57.5*,8.6,-3.1,28.6,39.7*
Cn1c(N=Nc2ccc(N3CCOCC3)cc2)[n+](C)c2ccccc21,-11.8,63.0*,11.7,x,x,54.2*
NC[C@H](Cc1ccccc1)NCCCCC1CCCCC1,-1.8,-0.5,-9.4,-5.1,8.3,-5.3
Cc1ccc2nc(-c3cccc(Br)c3)c(Cc3ccccc3)n2c1,x,x,29.6,x,x,9.1
Cc1ccccc1N1CCN(C2=NC(=O)/C(=C/c3cn[nH]c3-c3ccccc3)S2)CC1,47.9*,-3.7,13.0,-0.9,-14.7,0.2
COc1ccccc1N1CCN(C(=O)COc2ccc(Cl)cc2Br)CC1,-10.2,-19.1,32.3,-1.6,-3.7,-2.9
Cc1c(C(=O)Nc2nc3ccccc3[nH]2)oc2ccccc12,2.3,56.3*,8.9,-0.7,8.2,20.5
O=C(CNC(=S)N(Cc1ccccc1)Cc1cccnc1)NCCc1ccccc1,-4.9,-16.9,-0.8,-2.0,2.9,4.2
OC1c2c(F)cccc2N=C2CCCCN21 (configuration not stated),x,x,-1.6,x,x,-0.9
COc1ccccc1C(=O)NNC(=O)C1CC=CCC1 (configuration not stated),1.4,10.6,-4.4,-2.5,17.7,1.9
S=C(NCc1ccccn1)NN=Cc1ccccn1,-0.7,61.0*,-18.4,x,x,33.6
Cc1c(Cl)cccc1NC(=O)CN1CCC(C(O)(c2ccccc2)c2ccccc2)CC1,-2.8,-26.2,38.5*,-4.8,-15.0,6.3
O=C(/C=C/c1ccc(F)cc1)c1cc(Br)ccc1O,8.5,14.6,9.0,-3.8,2.5,0.2
O=[N+]([O-])c1cc(CN2CCN(c3ccccc3)CC2)c(O)c2ncccc12,43.7*,75.4*,17.1,-2.5,-1.6,56.0*
